Article PMC3059893 (Biochemistry, 2011)
Positions count from the first letter of the chain named. Blank lines part the entries; values can stand above or below the molecule they belong to. Peptide text beside a SMILES is read from it. * marks the point of attachment. Dansyl = CN(C)c1cccc2c(S(=O)(=O)*)cccc12

Legend:
Tiam2 PDZ domain = target: T1, Tiam2 PDZ domain (Mus musculus, UniProt Q6ZPF3); assay: Equilibrium fluorescence anisotropy binding of dansylated peptides
T1 sequence (Q6ZPF3 908-997 limits assumed): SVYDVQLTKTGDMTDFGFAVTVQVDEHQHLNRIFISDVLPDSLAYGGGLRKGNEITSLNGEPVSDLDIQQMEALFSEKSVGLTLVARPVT
How it was run: (§1)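 Purified PDZ domains were titrated from a 1.5 mM stock into 1 μM N-terminally dansylated peptide at 25 °C in a stirred cuvette. Proteins were expressed in E. coli BL21(DE3), purified by Ni-chelate and size-exclusion chromatography, and His6-tag cleaved by TEV; Tiam2 is mouse residues 809–994; mutants made by site-directed mutagenesis. Anisotropy ex 340/em 550 nm, buffer-blank corrected. Kd from hyperbolic fit, mean of ≥3 independent runs; ΔG = RT ln Kd (298.15 K).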

Tiam1 PDZ L911M = Tiam1 PDZ L911M (Homo sapiens, UniProt Q13009, L911M); assay: Fluorescence anisotropy binding, Tiam1 PDZ mutant; details: Tiam1 PDZ L911M; fluorescence anisotropy, 25 °C
How it was run: as §1

Tiam1 PDZ K912E = Tiam1 PDZ K912E (Homo sapiens, UniProt Q13009, K912E); assay: Fluorescence anisotropy binding, Tiam1 PDZ mutant; details: Tiam1 PDZ K912E; fluorescence anisotropy, 25 °C
How it was run: as §1

Tiam1 PDZ L911M/K912E [1] = target: Tiam1 PDZ L911M/K912E (Mus musculus, UniProt Q60610, L911M/K912E, species not given); assay: Fluorescence anisotropy binding and double-mutant cycle, Tiam1 PDZ mutant; details: Tiam1 PDZ L911M/K912E
How it was run: (§2)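 Wild-type, single- and double-mutant Tiam1 PDZ (E. coli-expressed, tag-cleaved) were each titrated into 1 μM dansylated peptide at 25 °C. Anisotropy read at ex 340/em 550 nm; Kd from hyperbolic fit, ≥3 independent runs. ΔG = RT ln Kd at 298.15 K. Coupling energy ΔΔΔGint = (ΔGWT − ΔGM1) − (ΔGM2 − ΔGDM), with errors propagated by standard methods.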

Tiam1 PDZ L911M/K912E [2] = assay: as above; details: ΔGb(mutant) − ΔGb(wild-type); L911M/K912E
How it was run: as §2

Tiam1 PDZ L915F = Tiam1 PDZ L915F (Homo sapiens, UniProt Q13009, L915F); assay: Fluorescence anisotropy binding, Tiam1 PDZ mutant; details: Tiam1 PDZ L915F; fluorescence anisotropy, 25 °C
How it was run: as §1

Tiam1 PDZ L920V = Tiam1 PDZ L920V (Homo sapiens, UniProt Q13009, L920V); assay: Fluorescence anisotropy binding, Tiam1 PDZ mutant; details: Tiam1 PDZ L920V; fluorescence anisotropy, 25 °C
How it was run: as §1

Tiam1 PDZ L915F/L920V [3] = target: Tiam1 PDZ L915F/L920V (Mus musculus, UniProt Q60610, L915F/L920V, species not given); assay: Fluorescence anisotropy binding and double-mutant cycle, Tiam1 PDZ mutant; details: Tiam1 PDZ L915F/L920V
How it was run: as §2

Tiam1 PDZ L915F/L920V [4] = assay: as above; details: ΔGb(mutant) − ΔGb(wild-type); L915F/L920V
How it was run: as §2

[5] = target: Tiam1 PDZ QM (L911M/K912E/L915F/L920V) (Homo sapiens, UniProt Q13009, K912E/L911M/L915F/L920V); assay: Fluorescence anisotropy binding, Tiam1 PDZ quadruple mutant
How it was run: as §1

[6] = system: Tiam1 PDZ QM (L911M/K912E/L915F/L920V); assay: as above
How it was run: as §1

[7] = target: Tiam1 PDZ domain (wild-type) (Homo sapiens, UniProt Q13009); assay: Equilibrium fluorescence anisotropy binding of dansylated peptides
How it was run: as §1

Tiam1 peptide 3 = target: T2, Tiam1 peptide 3; assay: fluorescence anisotropy
T2 chain: YAAKAFRF

Tiam1 peptide 2 = target: T3, Tiam1 peptide 2; assay: fluorescence anisotropy
T3 chain: YAAEKYWA

Caspr4 = target: T4, Caspr4 (Homo sapiens); assay: fluorescence anisotropy
T4 chain: ENQKEYFF

Syndecan1 = target: T5, Syndecan1 (Homo sapiens); assay: fluorescence anisotropy
T5 chain: TKQEEFYA

Tiam1 PDZ L915F/L920V (Mus musculus, UniProt Q60610, L915F/L920V, species not given), sequence (Q60610 2-1591 L915F/L920V): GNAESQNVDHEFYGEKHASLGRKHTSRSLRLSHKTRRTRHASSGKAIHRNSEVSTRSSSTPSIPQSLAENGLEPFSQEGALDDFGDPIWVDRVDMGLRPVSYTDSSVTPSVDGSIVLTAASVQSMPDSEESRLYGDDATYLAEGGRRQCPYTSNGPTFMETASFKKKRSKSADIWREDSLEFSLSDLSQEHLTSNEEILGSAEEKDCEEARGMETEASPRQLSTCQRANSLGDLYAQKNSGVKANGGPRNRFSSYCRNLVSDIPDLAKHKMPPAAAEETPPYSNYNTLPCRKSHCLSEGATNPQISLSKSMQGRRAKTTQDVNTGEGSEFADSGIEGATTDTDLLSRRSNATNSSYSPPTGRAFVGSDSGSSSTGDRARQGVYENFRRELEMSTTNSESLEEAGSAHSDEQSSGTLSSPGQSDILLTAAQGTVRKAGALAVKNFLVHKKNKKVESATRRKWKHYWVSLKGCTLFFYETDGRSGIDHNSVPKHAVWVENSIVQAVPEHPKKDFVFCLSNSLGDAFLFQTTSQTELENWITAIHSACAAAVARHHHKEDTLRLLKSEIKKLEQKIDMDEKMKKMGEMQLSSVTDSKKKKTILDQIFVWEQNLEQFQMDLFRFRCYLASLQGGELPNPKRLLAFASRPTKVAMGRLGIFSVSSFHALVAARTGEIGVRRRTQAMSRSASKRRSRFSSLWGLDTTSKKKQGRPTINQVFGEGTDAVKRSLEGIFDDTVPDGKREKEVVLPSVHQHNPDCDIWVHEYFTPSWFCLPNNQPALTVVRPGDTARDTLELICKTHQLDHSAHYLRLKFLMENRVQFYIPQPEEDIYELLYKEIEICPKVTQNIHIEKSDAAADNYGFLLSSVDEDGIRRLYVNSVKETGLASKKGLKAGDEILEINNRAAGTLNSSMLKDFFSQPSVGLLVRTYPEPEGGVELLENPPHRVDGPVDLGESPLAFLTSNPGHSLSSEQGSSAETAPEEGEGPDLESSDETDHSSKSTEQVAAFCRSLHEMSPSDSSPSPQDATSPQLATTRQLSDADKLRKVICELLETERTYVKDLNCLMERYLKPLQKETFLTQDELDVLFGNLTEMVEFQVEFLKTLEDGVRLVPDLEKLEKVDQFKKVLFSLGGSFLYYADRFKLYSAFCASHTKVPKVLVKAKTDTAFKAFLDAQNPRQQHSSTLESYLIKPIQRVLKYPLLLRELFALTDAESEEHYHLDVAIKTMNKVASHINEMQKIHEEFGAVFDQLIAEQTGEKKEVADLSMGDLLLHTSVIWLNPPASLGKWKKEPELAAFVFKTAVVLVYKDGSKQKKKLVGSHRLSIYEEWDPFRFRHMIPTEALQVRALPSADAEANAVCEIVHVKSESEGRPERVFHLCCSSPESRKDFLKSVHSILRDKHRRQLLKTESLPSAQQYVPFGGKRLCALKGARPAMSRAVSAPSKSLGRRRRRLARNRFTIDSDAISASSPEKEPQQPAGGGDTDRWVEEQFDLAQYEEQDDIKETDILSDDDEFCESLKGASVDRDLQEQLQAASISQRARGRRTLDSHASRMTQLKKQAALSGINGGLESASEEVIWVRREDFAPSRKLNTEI
Tiam1 PDZ L911M/K912E (Mus musculus, UniProt Q60610, L911M/K912E, species not given), sequence (Q60610 2-1591 L911M/K912E): as the sequence (Q60610 2-1591 L915F/L920V) above, with L910M, K911E, F914L, V919L counted along it
Tiam1 PDZ domain (wild-type), sequence (Q13009 841-930 limits assumed): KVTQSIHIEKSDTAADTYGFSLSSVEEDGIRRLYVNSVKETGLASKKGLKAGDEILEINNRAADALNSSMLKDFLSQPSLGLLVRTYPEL
Tiam1 PDZ QM (L911M/K912E/L915F/L920V) (Homo sapiens, UniProt Q13009, K912E/L911M/L915F/L920V), sequence (Q13009 841-930 L911M/K912E/L915F/L920V limits assumed): as the sequence (Q13009 841-930 limits assumed) above, with L71M, K72E, L75F, L80V counted along it
Tiam1 PDZ L911M, sequence (Q13009 841-930 L911M limits assumed): as the sequence (Q13009 841-930 limits assumed) above, with L71M counted along it
Tiam1 PDZ L915F, sequence (Q13009 841-930 L915F limits assumed): as the sequence (Q13009 841-930 limits assumed) above, with L75F counted along it
Tiam1 PDZ K912E, sequence (Q13009 841-930 K912E limits assumed): as the sequence (Q13009 841-930 limits assumed) above, with K72E counted along it
Tiam1 PDZ L920V, sequence (Q13009 841-930 L920V limits assumed): as the sequence (Q13009 841-930 limits assumed) above, with L80V counted along it

Molecule: C[C@H](NC(=O)[C@H](Cc1ccc(O)cc1)NC(=O)[C@H](Cc1ccc(O)cc1)NC(=O)[C@H](CCC(=O)O)NC(=O)[C@H](CCCCN)NC(=O)[C@H](CCCNC(=N)N)NC(=O)[C@H](CO)NC(=O)[C@H](CO)NS(=O)(=O)c1cccc2c(N(C)C)cccc12)C(=O)O [Model, reference compound] (Dansyl-SSRKEYYA-OH)
- Kd (Tiam2 PDZ domain): 24.1 ± 7.1 µM

Molecule: CC(C)[C@H](NC(=O)[C@H](Cc1ccc(O)cc1)NC(=O)[C@H](Cc1ccc(O)cc1)NC(=O)[C@H](CCC(=O)O)NC(=O)[C@H](CCCCN)NC(=O)[C@H](CC(=O)O)NC(=O)[C@H](CCCCN)NC(=O)[C@H](CC(N)=O)NS(=O)(=O)c1cccc2c(N(C)C)cccc12)C(=O)O [Neurexin1] (Dansyl-NKDKEYYV-OH)
- Kd (Tiam2 PDZ domain): 5 ± 0.2 µM
- Kd (Tiam1 PDZ L911M): bound very weakly
- Kd (Tiam1 PDZ K912E): bound very weakly
- ΔGb (Tiam1 PDZ L911M/K912E [1]): -4.90 ± 0.30 kcal/mol
- Kd (Tiam1 PDZ L911M/K912E [1]; fluorescence anisotropy, 25 °C): 270 ± 150 µM
- ΔΔGb (Tiam1 PDZ L911M/K912E [2]): -1.30 ± 0.30 kcal/mol
- Kd (Tiam1 PDZ L915F): too weak to allow for reliable measurement
- Kd (Tiam1 PDZ L920V): too weak to allow for reliable measurement
- ΔGb (Tiam1 PDZ L915F/L920V [3]): -5.15 ± 0.07 kcal/mol
- Kd (Tiam1 PDZ L915F/L920V [3]; fluorescence anisotropy, 25 °C): 166 ± 12 µM
- ΔΔGb (Tiam1 PDZ L915F/L920V [4]): -1.58 ± 0.10 kcal/mol
- Kd [5]: 46 ± 2 µM
- ΔGb ([5]; Tiam1 PDZ QM): -5.91 ± 0.04 kcal/mol
- fold higher Kd than Tiam2 PDZ domain ([6]; QM vs Tiam2 PDZ): 9 fold
- ΔΔGb ([6]; ΔGb(mutant) − ΔGb(wild-type), QM): -2.30 ± 0.10 kcal/mol

Molecule: C[C@H](NC(=O)[C@H](CCCNC(=N)N)NC(=O)[C@H](Cc1ccc(O)cc1)NC(=O)[C@H](CCCNC(=N)N)NC(=O)[C@H](Cc1ccc(O)cc1)NC(=O)[C@H](C)NC(=O)[C@H](C)NC(=O)[C@H](Cc1ccc(O)cc1)NS(=O)(=O)c1cccc2c(N(C)C)cccc12)C(=O)O [Tiam1 peptide 1 (Group I)] (Dansyl-YAAYRYRA-OH)
- Kd [7]: > 250 µM
- Kd (Tiam2 PDZ domain): 22.5 ± 1.1 µM

B2: Tiam1 PDZ (protein)
chain: VTQSIHIEKSDTAADTYGFSLSSVEEDGIRRLYVNSVKETGLASKKGLKAGDEILEINNRAADALNSSMM
- Kd (Caspr4): 14 µM
- Kd (Syndecan1): 34.7 µM

Further lines, results first:

- Kd [7]: 90.3 ± 8.3 µM
- Kd (Tiam2 PDZ domain): 10.9 ± 0.4 µM
Molecule: C[C@H](NC(=O)[C@H](Cc1c[nH]c2ccccc12)NC(=O)[C@H](Cc1ccc(O)cc1)NC(=O)[C@H](CCCCN)NC(=O)[C@H](CCC(=O)O)NC(=O)[C@H](C)NC(=O)[C@H](C)NC(=O)[C@H](Cc1ccc(O)cc1)NS(=O)(=O)c1cccc2c(N(C)C)cccc12)C(=O)O [Tiam1 peptide 2 (Group I)] (Dansyl-YAAEKYWA-OH)

- Kd (Tiam1 peptide 3): 200 µM
- Kd (Tiam1 peptide 2): 90.3 µM
- Kd (Caspr4): 19 µM
B1: Tiam1 PDZ (protein)
chain: B2 chain with M70L
